Test results: PMC2765518 (Journal of medicinal chemistry, 2009)
pIC50, pKd: −log10 of the molar value.

Experiments:
[1] = cited from earlier work
c-Myc (353–437) monomer = c-Myc (353–437) monomer (Homo sapiens, UniProt P01106); assay: Fluorescence polarization competition against 1 for c-Myc binding
Method in brief: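 Fluorescence polarization of an intrinsically fluorescent parent Myc-Max disruptor used as probe; polarization rises when the probe binds the c-Myc (353–437) monomer. Test compound was titrated to displace the probe, and the data fitted to a competition constant (Kcomp). Affinity is Kcomp multiplied by the probe–c-Myc(353–437) dissociation constant. Run in triplicate.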

c-Myc-Max(S) heterodimer = c-Myc-Max(S) heterodimer (Homo sapiens, UniProt P01106); assay: Circular dichroism assay of c-Myc-Max dimer disruption; format: biochemical
c-Myc-Max(S) heterodimer, sequence (P01106 368-452, one chain of several): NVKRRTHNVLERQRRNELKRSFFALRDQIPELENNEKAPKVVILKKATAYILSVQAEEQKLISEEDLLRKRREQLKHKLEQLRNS
Method in brief: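 Circular dichroism of an equimolar c-Myc/Max(S) mixture, each at 1.5 µM, with helical content from ellipticity at 222 nm. Dimer disruption lowers helicity. Test compound was titrated and the data fitted to a competition constant (Kcomp). Kcomp multiplied by the independently determined c-Myc-Max dissociation constant gives the affinity for the c-Myc monomer, assuming monomer-only binding. Run in triplicate.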

HL60 cells = assay: HL60 cell growth inhibition; format: cell-based; details: for Inhibition in HL60 cells: higher levels of c-Myc
Method in brief: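 Test compound added to HL60 cells across a dose range, and growth followed over several days. IC50 taken from the dose-response profile on day 5 after compound addition. For the selectivity comparison, TGR1 normal rat fibroblasts and TGR1 knockout cells over-expressing HMGA1b (KO+HMG) were tested alongside.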

[2] = system: TGR1 knockout cells with over-expressed HMGA1b (KO+HMG); assay: Growth inhibition of TGR1 knockout cells with over-expressed HMGA1b; format: cell-based, rat; details: cells lacking c-Myc; compared with HL60 and TGR1

c-Myc (353–437) monomer, sequence (P01106 368-452): as the sequence (P01106 368-452, one chain of several) above

Row | SMILES | Metabolism and clearance [1] | pKd (c-Myc (353–437) monomer) | pKd (c-Myc-Max(S) heterodimer) | Inhibition in HL60 cells (HL60 cells) | Selectivity for HL60 cells (HL60 cells; HL60 versus TGR1 and KO+HMG cells) | Effect on growth of KO+HMG cells [2] | pIC50 (HL60 cells; Homo sapiens, HL-60, 120 h, read-out: IC50 on HL60 cell growth)
1 | CCc1ccc(/C=C2\SC(=S)NC2=O)cc1 [compound 1, [Z,E]-5-[4-ethylbenzylidine]-2-thioxothiazolidin-4-one] | extensive metabolism and rapid clearance |  |  |  |  |  | 
2 | O=C(CCN1C(=O)c2ccccc2C1=O)N1CCCCC1 [compound 2] |  | 5.60 | 5.00 |  |  |  | 
3 | CCc1ccc(N2CC(C(=O)OC)CC2=O)cc1 (stereo not drawn) [compound 3] |  | 4.40 | 4.60 |  |  |  | 
4 | CC(C)c1ccc(OCC(=O)Nc2nc3ccccc3s2)cc1 [compound 4] |  | 4.74 | 4.72 |  |  |  | 
5 | CCc1ccc(OCC(=O)Nc2ccc(C)cc2Br)cc1 [compound 5] |  | 4.15 | 4.35 | very good inhibition | more selective for HL60s than 6 | least effect | 
6 | Cc1ccc(C)c(OCN2Cc3ccccc3C2C=O)c1 (stereo not drawn) [compound 6] |  |  |  | very good inhibition |  | least effect | 4.78
